Compound activity (PubChem BioAssay)
PRMT1 FP inh: inhibitors of human PRMT1; inhibition, % at 2.79 µM; 1.3% of 370,000 active; Q99873; recombinant PRMT1, activity-based probe fluorescence polarization;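 active means inhibition above about 21% made by adding two undisclosed values, limit read from the data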
LEDGF integ inh: blocks HIV-1 LEDGF/p75-dependent DNA integration; inhibition, % at 3.7 µM; AID 743269; TR-FRET IN-LEDGF/p75 DNA integration, Eu/Cy5; 0.64% of 370,000 active;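 active means inhibition above the screen-wide mean plus 3 SD, cut at about 13% in these data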;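 further: signal is the Cy5 over europium emission ratio at 671 and 618 nm; 0% = plate median of compound wells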
RBBP9 inh: inhibitors of human serine hydrolase RBBP9 | recombinant RBBP9, FP-Rh probe fluorescence polarization | inhibition, % at 7.94 µM | 0.2% of 220,000 active | AID 1515;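 active means inhibition above the campaign mean of all tested compounds plus 3 SD, cut at about 14% in these data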;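 further: plate controls were DMSO wells with RBBP9 for no effect and wells lacking RBBP9 protein for full effect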
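Measured by: FP readout at 525/598 nm; material: recombinant human RBBP9; also added: Serine-hydrolase probe FP-Rh, 375 nM pre-mixing; medium: Tris buffer pH 8.0, NaCl, Pluronic; replication: one well per compound; doses: one concentration, 7.94 µM nominal, 0.794% DMSO; timing: preincubation 30 min plus labeling 45 min at 25 °C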
ABHD5-PLIN5 inh: blocks binding of human ABHD5 to perilipin-5; Q00G26+Q8WTS1; Split G. princeps luciferase complementation, luminescence, 4 h; inhibition, % at 4 µM; 0.78% of 360,000 active; AID 602281;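 active means inhibition above the mean inhibition across every tested compound plus 3 SD, cut at about 22% in these data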;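 further: 0% = DMSO only wells and the 100% control is not disclosed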
Target sequence (Q00G26 whole entry, looked up): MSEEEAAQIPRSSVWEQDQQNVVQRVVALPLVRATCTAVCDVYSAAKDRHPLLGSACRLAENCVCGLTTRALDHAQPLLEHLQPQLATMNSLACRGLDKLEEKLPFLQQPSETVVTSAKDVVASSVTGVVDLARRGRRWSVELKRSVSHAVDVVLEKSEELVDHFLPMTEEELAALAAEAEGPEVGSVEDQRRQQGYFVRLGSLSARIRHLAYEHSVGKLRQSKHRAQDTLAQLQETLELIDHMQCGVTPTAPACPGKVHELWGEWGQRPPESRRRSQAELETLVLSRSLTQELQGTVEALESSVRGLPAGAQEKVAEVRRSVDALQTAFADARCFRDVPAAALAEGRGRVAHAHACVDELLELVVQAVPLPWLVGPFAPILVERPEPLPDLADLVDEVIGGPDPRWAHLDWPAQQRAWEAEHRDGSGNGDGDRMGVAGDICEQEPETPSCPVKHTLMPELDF
Target sequence (Q8WTS1 whole entry, looked up): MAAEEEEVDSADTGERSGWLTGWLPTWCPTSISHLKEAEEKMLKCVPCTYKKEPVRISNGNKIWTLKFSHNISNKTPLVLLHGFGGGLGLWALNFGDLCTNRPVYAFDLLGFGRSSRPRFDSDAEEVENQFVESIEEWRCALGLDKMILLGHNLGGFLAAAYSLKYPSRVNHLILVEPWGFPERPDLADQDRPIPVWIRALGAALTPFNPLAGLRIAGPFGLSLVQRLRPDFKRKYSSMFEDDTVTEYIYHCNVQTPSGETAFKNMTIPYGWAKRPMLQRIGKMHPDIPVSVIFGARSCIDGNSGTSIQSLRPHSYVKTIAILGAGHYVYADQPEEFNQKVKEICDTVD
UHRF1 binding: UHRF1 methyl-DNA binding inhibition; 0.75% of 370,000 active; UHRF1 binding to methylated oligo, TR-FRET; Q96T88; inhibition, % at 4.4 µM; in the data active means inhibition above about 21%;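 further: UHRF1 SRA domain binding a hemimethylated CpG hairpin DNA probe; 0% = median of test compound wells and 100% = reference inhibitor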
MBD2 DNA inh: MBD2-methylated oligo binding inhibition; Q9UBB5; TR-FRET, MBD2 binding to methylated oligonucleotide; 0.31% of 370,000 active; inhibition, % at 4.4 µM; AID 686964; in the data active means inhibition above about 13%
The depositor's hits bear a star; · = not tested or not shown. In the library only some 3.1% were active in any assay of this set; here they are far more common.

SMILES | PRMT1 FP inh | LEDGF integ inh | RBBP9 inh | ABHD5-PLIN5 inh | UHRF1 binding | MBD2 DNA inh
CC1=C(C(=O)N(C)C)CC(CC(=O)NCCc2ccccn2)C(=O)N1Cc1ccc(F)cc1 (configuration not stated) | -1 | 4 | · | 3 | 19 | 6
O=C(CN1C(=O)S/C(=C\c2ccccc2F)C1=O)Nc1ccccc1O | 22* | 3 | · | 5 | -5 | -6
Cc1ccc(NC(=O)CSc2nccn(-c3ccc4c(c3)OCCO4)c2=O)cc1 | 19 | 4 | · | -17 | 17 | -5
C/C(=N\Nc1ccc(C(=O)O)cc1)c1ccc(Br)cc1 | 5 | 0 | -15 | -1 | 22* | 8
CC(C)C(=O)N(c1ccc2oc(=O)sc2c1)S(=O)(=O)c1ccccc1 | 48* | -2 | -5 | 8 | 3 | 3
COc1ccc(C(=O)N(C)[C@H]2C[C@H]3c4[nH]c5c(-c6ccccc6)cccc5c4CCN3C(=O)[C@H]2[C@H](C)O)cc1 | -2 | -5 | · | · | -3 | 5
CCOc1ccc2c(c1)[nH]c(=S)n2C | -3 | -1 | -5 | -1 | 39* | -1
COc1ccc2c(c1)c[n+](C)c1c3cc(OC)c(OC)cc3ccc21 | 1 | 0 | · | 22* | -38 | 10
COc1ccccc1N1CCN(C(=O)C2CCCN(S(=O)(=O)c3ccc4c(c3)oc(=O)n4C)C2)CC1 (configuration not stated) | 3 | -3 | · | -2 | 24* | 7
COc1ccc(C(=O)Nc2ccc(Cl)c(S(=O)(=O)Nc3ccccc3OC)c2)cc1 | -1 | -3 | -22 | 5 | -1 | 6
COC(=O)[C@@]1(Sc2ccc(C)cc2)CC(=O)N[C@@H]1c1ccc(Br)cc1 | -8 | 3 | · | -10 | -2 | 5
COc1cccc(-c2noc(Cn3nc(C)c([N+](=O)[O-])c3C)n2)c1 | 23* | 1 | 6 | 2 | -1 | -1
C/C(=N\NC(=O)CSCc1ccc([N+](=O)[O-])cc1)c1ccccc1 | 0 | -7 | 8 | -2 | 30* | 1
COc1cccc(-c2nnc(NC(=O)c3ccc(S(=O)(=O)N4CCOCC4)cc3)o2)c1 | · | · | -7 | -4 | · | ·
Cc1cccc(CN2C(=O)/C(=C\c3ccc(C(=O)NCCN4CCOCC4)cc3)Sc3ccccc32)c1 | · | · | · | 7 | · | ·
CC(C)C(=O)N[C@H]1[C@H](O)CCC[C@@]12C(=O)N(Cc1ccccc1)c1ccccc12 | -3 | 6 | · | · | 3 | 4
CC1(C)Cc2c(C#N)c(N3CCN(C(=O)c4ccccc4Cl)CC3)nc(-c3ccco3)c2CS1 | 20 | 3 | -6 | 29* | 2 | -2
CCCCNC(=O)NC1CCN(CC(=O)Nc2ccc3c(c2)OCCO3)CC1 | 8 | -6 | · | · | 32* | 6
CCO/C(=C/c1sc2ccc(OC)cc2[n+]1CCCS(=O)(=O)[O-])CC | 77* | -9 | 0 | 5 | -9 | -10
CCOC(=O)C1(CCOC)CCN(C(=O)c2ccccc2-c2cccc(C)c2)CC1 | -3 | 1 | -6 | 0 | 23* | 4
Cc1ccc(S(=O)(=O)NCC2CCN(C(=O)C(=O)c3cccs3)CC2)cc1 | 4 | -3 | · | · | 1 | 5
O=C(COC(=O)/C=C/c1cccc(C(F)(F)F)c1)NCc1ccco1 | -4 | 28* | · | 3 | 2 | 6
O=C(CSc1nnc(-c2ccncc2)o1)NC1CCCCC1 | 0 | -4 | -8 | 6 | 4 | 5
CCN1Cc2nnn(Cc3ccccc3)c2-c2cc(F)ccc2S1(=O)=O | -2 | -2 | · | · | -3 | 4
C[C@@H]1CN([C@@H](C)CO)C(=O)CCCn2cc(nn2)CO[C@H]1CN(C)C(=O)Nc1ccc(C(F)(F)F)cc1 | -1 | -2 | · | · | -1 | -6
SMILES | PRMT1 FP inh | LEDGF integ inh | RBBP9 inh | ABHD5-PLIN5 inh | UHRF1 binding | MBD2 DNA inh
Cc1cc(C)c(NS(=O)(=O)c2ccc3c(c2)oc(=O)n3C)c(C)c1 | 2 | -1 | · | 7 | 39* | -1
Cc1n[nH]c(C)c1CCNC(=O)C1CCC(=O)N(CCc2cccc(F)c2)C1 (configuration not stated) | 0 | -2 | · | 10 | 22* | 3
O=C(OCc1cn(Cc2ccc(F)cc2F)nn1)N1CCCC1 | 2 | 1 | · | · | 1 | 7
O=C1CCCN1CC(O)CS(=O)(=O)Cc1ccccc1 (configuration not stated) | 3 | -5 | · | 1 | 1 | -1
COc1ccc2c(c1)/C(=N/N1C(=O)c3ccccc3C1=O)C(=O)N2 | · | · | -7 | · | · | ·
CCCCC1CCC(c2nc(-c3ccccn3)no2)CC1 (configuration not stated) | -2 | 3 | -12 | 2 | 2 | 1
CC1CCCCC1n1c(-c2cccnc2)n[nH]c1=S (configuration not stated) | 6 | 0 | -3 | 7 | 72* | -1
Nc1sc2c(c1C(=O)NCCc1ccccc1)CCC2 | 8 | -1 | -7 | -5 | -3 | -3
COc1ccc(CCN2CCCC(CN(C)Cc3cc(Cl)c(O)c(OC)c3)C2)cc1 (configuration not stated) | 2 | 1 | · | -3 | 54* | -1
O=C1ON=C(c2ccccc2)/C1=C\c1ccco1 | 17 | 12 | -4 | 3 | 2 | 3
O=C1C2CC=C(Cl)CC2C(=O)N1CCc1ccccc1 (configuration not stated) | 24* | 7 | -3 | 0 | -1 | 1
C#CCOCCOCCOCCNc1nc(N2CCN(C(=O)CCCCCCCCCCNC(=O)[C@H](CCCCN)n3cc(CCO)nn3)CC2)nc(N2CCN(C(=O)CCCCCCCCCCNC(=O)[C@H](CCCCN)n3cc(CCO)nn3)CC2)n1 | · | · | · | 29* | · | ·
Fc1ccc(C2=CSC3=NCCN23)cc1 | -1 | 3 | -3 | 2 | -3 | 2
CC(C)N(C(C)C)S(=O)(=O)c1ccc(Cl)nc1 | -7 | -1 | -5 | -3 | 1 | -1
CCC1OC2(C)OC(=N)C1(C#N)C(C#N)(C#N)C2c1ccccc1 (configuration not stated) | 5 | 0 | 3 | -4 | 2 | 0
Fc1ccc(C2=Nn3c(nnc3C3CCCCC3)SC2)cc1 | 3 | 0 | · | · | 2 | 4
COc1cc2c[n+](C)c3c4ccccc4ccc3c2cc1OC | 4 | 4 | · | 7 | -5 | 66*
O=C(Oc1cc2oc(=O)c3c(c2cc1Cl)CCCC3)c1ccco1 | 2 | 1 | -4 | 3 | 24* | 12
COC(=O)C1=C(C)Nc2[nH]c(=S)[nH]c(=O)c2C1c1ccc(O)cc1 (configuration not stated) | 25* | -5 | -5 | 4 | 5 | 0
O=S(=O)(NCC(Nc1ccc(Cl)cc1)c1ccccc1)c1ccccc1 (configuration not stated) | -1 | 6 | -10 | -16 | 4 | -2
CCCCCCCCCCCC(=O)N/N=C/c1ccco1 | -3 | 4 | -2 | 0 | 27* | 11
O=c1cc(CSc2ccc(Cl)cc2)[nH]c2[nH]n(-c3ccccc3)c(=O)c12 | 24* | 1 | -10 | 1 | -2 | 0
